The record followed here is ChEMBL document CHEMBL4354873, “Rationally Designed Small-Molecule Inhibitors Targeting an Unconventional Pocket on the TLR8 Protein-Protein Interface” (J Med Chem, 2020).

The target of experiment [1] is T1, Toll-like receptor 8 (Homo sapiens, UniProt Q9NR97).
T1 sequence (Q9NR97 whole entry): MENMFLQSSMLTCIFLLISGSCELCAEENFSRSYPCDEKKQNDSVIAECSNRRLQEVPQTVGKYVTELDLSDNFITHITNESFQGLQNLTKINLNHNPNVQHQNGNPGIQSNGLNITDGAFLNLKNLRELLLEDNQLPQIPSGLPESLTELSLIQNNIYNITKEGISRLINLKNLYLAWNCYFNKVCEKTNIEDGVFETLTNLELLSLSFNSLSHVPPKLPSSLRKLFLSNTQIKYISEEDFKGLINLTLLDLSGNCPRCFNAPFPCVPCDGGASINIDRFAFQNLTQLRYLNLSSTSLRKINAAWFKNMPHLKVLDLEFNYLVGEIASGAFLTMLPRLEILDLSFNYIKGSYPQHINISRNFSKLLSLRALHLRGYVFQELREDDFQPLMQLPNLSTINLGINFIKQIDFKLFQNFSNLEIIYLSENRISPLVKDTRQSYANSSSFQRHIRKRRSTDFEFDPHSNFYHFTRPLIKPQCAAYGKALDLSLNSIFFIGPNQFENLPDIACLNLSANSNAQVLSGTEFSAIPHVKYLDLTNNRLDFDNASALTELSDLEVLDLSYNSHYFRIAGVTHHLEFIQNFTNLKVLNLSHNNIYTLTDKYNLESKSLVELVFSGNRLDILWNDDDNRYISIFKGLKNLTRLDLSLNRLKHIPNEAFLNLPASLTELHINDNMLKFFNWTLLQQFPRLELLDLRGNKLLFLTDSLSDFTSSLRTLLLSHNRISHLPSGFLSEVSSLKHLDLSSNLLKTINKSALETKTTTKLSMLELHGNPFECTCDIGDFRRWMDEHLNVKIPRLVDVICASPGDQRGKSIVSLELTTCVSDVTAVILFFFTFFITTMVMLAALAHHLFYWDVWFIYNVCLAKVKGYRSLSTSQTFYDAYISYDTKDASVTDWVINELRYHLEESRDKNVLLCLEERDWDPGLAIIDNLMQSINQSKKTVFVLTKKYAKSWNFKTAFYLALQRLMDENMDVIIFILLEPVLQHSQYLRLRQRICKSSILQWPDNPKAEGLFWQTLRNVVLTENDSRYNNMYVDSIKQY
Nature of the experiment: Binding affinity to human TLR8 ectodomain by isothermal titration calorimetry. The essentials: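 ITC at 298 K in 25 mM MES pH 5.5, 0.20 M NaCl, 5% DMSO. The protein was the human TLR8 ectodomain (residues 27–827). 100 µM compound was titrated into 10 µM hTLR8 as one 0.4 µL injection followed by 18 × 2 µL injections, 120 s apart. Integrated peaks were fitted for Kd.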

For experiment [2], the target named is Toll-like receptor 3 (Homo sapiens) (UniProt O15455). As to the kind of experiment: Inhibition of human TLR3 expressed in HEK-Blue cells assessed as inhibition of poly(I/C)-induced NF-kappaB activation at 20 uM measured after 24 hrs by quanti-blue based SEAP reporter gene assay. Format: cell-based. The essentials: (§1)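 HEK-Blue SEAP format: 4 × 10⁴ cells/well in DMEM with ligand plus compound, 24 h at 37 °C. Supernatant mixed with QUANTI-Blue up to 1 h, then A620 read. Ligands: Pam3CSK4 100 ng/mL (TLR1/2), Pam2CSK4 100 ng/mL (TLR2/6), poly(I:C) 5 µg/mL (TLR3), LPS 20 ng/mL (TLR4), flagellin 50 ng/mL (TLR5), R848 1 µg/mL (TLR7), R848 2 µg/mL (TLR8), ODN2006 0.5 µM (TLR9). Mean ± s.d.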
On the technique in general: In a reporter assay the amount or activity of a reporter protein is the signal.

In experiment [3] the target is T2, Toll-like receptor 7 (Homo sapiens) (UniProt Q9NYK1).
T2 sequence (whole entry): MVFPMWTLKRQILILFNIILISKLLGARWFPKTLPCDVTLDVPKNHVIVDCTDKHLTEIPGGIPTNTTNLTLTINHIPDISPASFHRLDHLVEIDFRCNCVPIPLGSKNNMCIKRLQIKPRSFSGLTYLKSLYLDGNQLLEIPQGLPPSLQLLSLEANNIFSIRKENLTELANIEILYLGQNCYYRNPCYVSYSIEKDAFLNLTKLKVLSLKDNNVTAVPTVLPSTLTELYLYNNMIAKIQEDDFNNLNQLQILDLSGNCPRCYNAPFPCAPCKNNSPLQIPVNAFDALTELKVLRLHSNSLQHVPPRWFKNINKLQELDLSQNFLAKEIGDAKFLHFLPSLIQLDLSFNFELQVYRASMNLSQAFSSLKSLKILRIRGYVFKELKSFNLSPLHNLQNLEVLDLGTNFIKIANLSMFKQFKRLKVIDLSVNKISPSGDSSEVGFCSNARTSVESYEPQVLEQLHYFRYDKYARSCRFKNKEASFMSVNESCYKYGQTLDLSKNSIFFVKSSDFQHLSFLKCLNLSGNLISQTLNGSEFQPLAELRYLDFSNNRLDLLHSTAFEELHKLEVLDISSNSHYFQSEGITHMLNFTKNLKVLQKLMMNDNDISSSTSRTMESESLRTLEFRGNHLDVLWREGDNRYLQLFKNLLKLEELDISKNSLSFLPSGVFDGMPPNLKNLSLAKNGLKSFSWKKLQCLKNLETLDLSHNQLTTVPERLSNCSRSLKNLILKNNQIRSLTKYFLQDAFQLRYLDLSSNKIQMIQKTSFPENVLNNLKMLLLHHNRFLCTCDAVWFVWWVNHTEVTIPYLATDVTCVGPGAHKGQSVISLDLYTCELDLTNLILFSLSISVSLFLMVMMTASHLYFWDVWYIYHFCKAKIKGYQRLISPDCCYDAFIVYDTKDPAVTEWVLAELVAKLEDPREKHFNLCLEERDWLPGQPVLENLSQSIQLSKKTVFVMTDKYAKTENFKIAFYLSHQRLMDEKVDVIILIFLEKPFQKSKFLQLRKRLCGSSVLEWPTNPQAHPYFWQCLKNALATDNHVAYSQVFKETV
As to the kind of experiment: Inhibition of human TLR7 expressed in HEK-Blue cells assessed as inhibition of R848-induced NF-kappaB activation at 20 uM measured after 24 hrs by quanti-blue based SEAP reporter gene assay. Format: cell-based. In short, it runs like this: as §1

In experiment [4] the target is T3, Toll-like receptor 8 (Homo sapiens) (UniProt Q9NR97).
T3 sequence (whole entry): T1 sequence (Q9NR97 whole entry)
As to the kind of experiment: Inhibition of TLR8 in human PBMC assessed as reduction in R848-induced TNFalpha production measured after 24 hrs by ELISA. In short, it runs like this: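 PBMCs from healthy donors isolated by density gradient centrifugation and cultured at once at 3 × 10⁶ cells/mL in RPMI 1640. Cells received R848 and varying compound concentrations for 24 h. Supernatants spun 10 min at 4 °C, frozen at −80 °C, and TNF-α measured by ELISA.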
A general note: ELISA stands for enzyme-linked immunosorbent assay.

In experiment [5] the target is T2, Toll-like receptor 7 (Homo sapiens). Nature of the experiment: Effect on TLR7-mediated signaling in human PBMC assessed as change in basal TNFalpha secretion up to 20 uM measured after 24 hrs by ELISA.

The source made the active and inactive calls. The calls are words filed in the database; no cut-off is given here.

Toll-like receptor 3 (Homo sapiens), sequence (O15455 whole entry): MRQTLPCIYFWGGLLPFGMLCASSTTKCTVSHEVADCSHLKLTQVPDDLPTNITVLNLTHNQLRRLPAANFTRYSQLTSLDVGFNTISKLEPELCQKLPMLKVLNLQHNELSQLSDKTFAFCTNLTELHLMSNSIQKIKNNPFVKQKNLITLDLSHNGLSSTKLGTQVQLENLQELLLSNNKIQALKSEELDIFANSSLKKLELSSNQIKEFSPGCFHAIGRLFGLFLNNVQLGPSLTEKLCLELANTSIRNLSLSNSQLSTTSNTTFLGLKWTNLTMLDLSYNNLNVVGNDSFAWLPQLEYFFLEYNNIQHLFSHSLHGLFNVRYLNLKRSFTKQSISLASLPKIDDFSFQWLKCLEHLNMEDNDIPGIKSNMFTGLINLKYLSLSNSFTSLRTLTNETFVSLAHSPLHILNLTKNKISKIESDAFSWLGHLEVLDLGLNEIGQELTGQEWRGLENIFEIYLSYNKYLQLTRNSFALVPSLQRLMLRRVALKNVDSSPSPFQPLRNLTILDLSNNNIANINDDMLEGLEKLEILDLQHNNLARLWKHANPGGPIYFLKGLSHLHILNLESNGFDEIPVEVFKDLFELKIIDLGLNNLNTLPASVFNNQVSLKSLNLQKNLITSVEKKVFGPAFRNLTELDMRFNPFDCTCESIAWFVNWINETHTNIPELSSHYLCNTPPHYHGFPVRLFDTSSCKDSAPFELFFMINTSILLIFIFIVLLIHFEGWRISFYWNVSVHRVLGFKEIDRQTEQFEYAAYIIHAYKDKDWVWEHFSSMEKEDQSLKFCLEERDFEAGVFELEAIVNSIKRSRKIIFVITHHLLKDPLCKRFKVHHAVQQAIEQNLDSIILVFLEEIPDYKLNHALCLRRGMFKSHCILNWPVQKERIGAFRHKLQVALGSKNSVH

One may read the Kd as a measure of binding affinity in units of concentration. Read a high Kd as lower affinity. Compound `CSc1nnc(CCCO)n1-c1cc(C)c(C)c(C)c1` came in with a Kd in experiment [1] of 225 nM. Further, the inhibition result in experiment [2] and in experiment [3] was “inactive” each time. For the same compound, the inhibition result in experiment [4] is “Dose-dependent effect”. The outcome in experiment [5] was inactive.
